The source made the active and inactive calls. No cut-off for these calls is given here.
Tested on: Splenocyte
Assay: Immunosuppressive activity in influenza virus A/PR/8/34-H1N1 infected mouse splenocytes assessed as reduction of IL-2 level at 0.5 mg/ml after 48 hrs by ELISA
Type: functional, cell-based
Conditions: not given
How it was run: (§1)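 Spleen cells from mice taken 7 days after influenza infection; RBCs lysed with ammonium chloride, washed in HBSS, 5 × 10⁶ cells/ml in AIM-V. Restimulated with virus, compounds at 0.5 mg/ml final, triplicate, 37 °C, 5% CO₂. Supernatants collected at 48 h for IL-2 and IFN-γ and at 96 h for IL-10. Sandwich ELISA, TMB readout, four-parameter standard-curve fit.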

Compound | Activity
COc1cc2c(cc1OC)-c1cc3cccc(OC)c3n1CC2 | Active
FC(F)(F)c1ccc2c(c1)cc1n2CCc2ccccc2-1 | Active
COc1cc2c(cc1OC)-c1cc3ccc(C(F)(F)F)cc3n1CC2 | Active
COc1cc2cc3n(c2cc1OC)CCc1ccccc1-3 | Active
COc1cc2c(cc1OC)-c1cc3cc(C(F)(F)F)ccc3n1CC2 | Active
COc1cc2c(cc1OC)-c1cc3cc(OC)c(OC)cc3n1CC2 | Active
COc1cccc2cc3n(c12)CCc1ccccc1-3 | Active
COc1cc2c(cc1OC)-c1cc3ccccc3n1CC2 | Active
FC(F)(F)c1ccc2cc3n(c2c1)CCc1ccccc1-3 | Active
c1ccc2c(c1)CCn1c-2cc2ccccc21 | Active

Tested on: Splenocyte
Assay: Immunosuppressive activity in influenza virus A/PR/8/34-H1N1 infected mouse splenocytes assessed as reduction of IFN-gamma level at 0.5 mg/ml after 48 hrs by ELISA
Type: functional, cell-based
Conditions: not given
How it was run: as §1

Compound | Activity
COc1cc2c(cc1OC)-c1cc3cccc(OC)c3n1CC2 | Active
FC(F)(F)c1ccc2c(c1)cc1n2CCc2ccccc2-1 | Active
COc1cc2c(cc1OC)-c1cc3ccc(C(F)(F)F)cc3n1CC2 | Active
COc1cc2cc3n(c2cc1OC)CCc1ccccc1-3 | Active
COc1cc2c(cc1OC)-c1cc3cc(C(F)(F)F)ccc3n1CC2 | Active
COc1cc2c(cc1OC)-c1cc3cc(OC)c(OC)cc3n1CC2 | Active
COc1cccc2cc3n(c12)CCc1ccccc1-3 | Active
COc1cc2c(cc1OC)-c1cc3ccccc3n1CC2 | Active
FC(F)(F)c1ccc2cc3n(c2c1)CCc1ccccc1-3 | Active
c1ccc2c(c1)CCn1c-2cc2ccccc21 | Active

Tested on: not listed separately
Assay: Cytotoxicity against mouse splenocytes assessed as cell viability after 72 hrs by MTS assay
Type: cell-based
Conditions: splenocyte
How it was run: (§2)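 Spleen cells from non-infected mice, no stimulus added, cultured at 5 × 10⁶ cells/ml in AIM-V medium (1.25 × 10⁵ cells/well) with each compound for the stated time at 37 °C, 5% CO₂, humidified. MTS plus phenazine ethosulfate then added and incubated 3 h more. Absorbance read at 490 nm. Viability compared against vehicle control.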

Compound | Activity
FC(F)(F)c1ccc2c(c1)cc1n2CCc2ccccc2-1 | Non-toxic
COc1cc2c(cc1OC)-c1cc3ccc(C(F)(F)F)cc3n1CC2 | Non-toxic
COc1cc2cc3n(c2cc1OC)CCc1ccccc1-3 | Toxic
COc1cc2c(cc1OC)-c1cc3cc(C(F)(F)F)ccc3n1CC2 | Toxic
COc1cc2c(cc1OC)-c1cc3cc(OC)c(OC)cc3n1CC2 | Toxic
COc1cccc2cc3n(c12)CCc1ccccc1-3 | Toxic
COc1cc2c(cc1OC)-c1cc3ccccc3n1CC2 | Toxic
FC(F)(F)c1ccc2cc3n(c2c1)CCc1ccccc1-3 | Non-toxic

Tested on: not listed separately
Assay: Cytotoxicity against mouse splenocytes assessed as cell viability after 24 hrs by MTS assay
Type: cell-based
Conditions: splenocyte
How it was run: as §2

Compound | Activity
FC(F)(F)c1ccc2c(c1)cc1n2CCc2ccccc2-1 | Non-toxic
COc1cc2c(cc1OC)-c1cc3ccc(C(F)(F)F)cc3n1CC2 | Toxic
COc1cc2cc3n(c2cc1OC)CCc1ccccc1-3 | Toxic
COc1cc2c(cc1OC)-c1cc3cc(C(F)(F)F)ccc3n1CC2 | Toxic
COc1cc2c(cc1OC)-c1cc3cc(OC)c(OC)cc3n1CC2 | Toxic
COc1cccc2cc3n(c12)CCc1ccccc1-3 | Toxic
COc1cc2c(cc1OC)-c1cc3ccccc3n1CC2 | Toxic
FC(F)(F)c1ccc2cc3n(c2c1)CCc1ccccc1-3 | Toxic

Tested on: not listed separately
Assay: Cytotoxicity against mouse splenocytes assessed as cell viability after 48 hrs by MTS assay
Type: cell-based
Conditions: splenocyte
How it was run: as §2

Compound | Activity
FC(F)(F)c1ccc2c(c1)cc1n2CCc2ccccc2-1 | Non-toxic
COc1cc2c(cc1OC)-c1cc3ccc(C(F)(F)F)cc3n1CC2 | Non-toxic
COc1cc2cc3n(c2cc1OC)CCc1ccccc1-3 | Toxic
COc1cc2c(cc1OC)-c1cc3cc(C(F)(F)F)ccc3n1CC2 | Toxic
COc1cc2c(cc1OC)-c1cc3cc(OC)c(OC)cc3n1CC2 | Toxic
COc1cccc2cc3n(c12)CCc1ccccc1-3 | Toxic
COc1cc2c(cc1OC)-c1cc3ccccc3n1CC2 | Toxic
FC(F)(F)c1ccc2cc3n(c2c1)CCc1ccccc1-3 | Non-toxic

Tested on: Splenocyte
Assay: Immunosuppressive activity in influenza virus A/PR/8/34-H1N1 infected mouse splenocytes assessed as reduction of IL-10 level at 0.5 mg/ml after 96 hrs by ELISA
Type: functional, cell-based
Conditions: not given
How it was run: as §1

Compound | Activity
COc1cc2c(cc1OC)-c1cc3cccc(OC)c3n1CC2 | Active
FC(F)(F)c1ccc2c(c1)cc1n2CCc2ccccc2-1 | Active
COc1cc2c(cc1OC)-c1cc3ccc(C(F)(F)F)cc3n1CC2 | Active
COc1cc2cc3n(c2cc1OC)CCc1ccccc1-3 | Active
COc1cc2c(cc1OC)-c1cc3cc(C(F)(F)F)ccc3n1CC2 | Active
COc1cc2c(cc1OC)-c1cc3cc(OC)c(OC)cc3n1CC2 | Active
COc1cccc2cc3n(c12)CCc1ccccc1-3 | Active
COc1cc2c(cc1OC)-c1cc3ccccc3n1CC2 | Active
FC(F)(F)c1ccc2cc3n(c2c1)CCc1ccccc1-3 | Active
c1ccc2c(c1)CCn1c-2cc2ccccc21 | Active
